Results: publication PMC6231235 (Science translational medicine, 2017)

Tested on: human FXa
Assay: In vitro neutralization of anti-FXa activity by protamine
Assay type: biochemical
Details: sample at 25 x IC50, protamine 0 to 90 μg/ml
Outline: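 Human plasma is combined with a fixed test-compound stock set per construct and protamine chloride in PBS (0 to 90 μg/ml solutions), then held 5 min at room temperature. The mixture then goes into the chromogenic anti-FXa assay: human FXa for 4 min at room temperature, S-2765 substrate, and A405 read continuously for 5 min.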

CO[C@H]1O[C@H](COS(=O)(=O)O)[C@@H](O[C@@H]2O[C@@H](C(=O)O)[C@@H](O[C@H]3O[C@H](COS(=O)(=O)O)[C@@H](O[C@@H]4O[C@H](C(=O)O)[C@@H](O[C@H]5O[C@H](COS(=O)(=O)O)[C@@H](O)[C@H](O)[C@H]5NS(=O)(=O)O)[C@H](O)[C@H]4O)[C@H](OS(=O)(=O)O)[C@H]3NS(=O)(=O)O)[C@H](O)[C@H]2OS(=O)(=O)O)[C@H](O)[C@H]1NS(=O)(=O)O [Fondaparinux]
neutralization of anti-FXa activity by protamine in vitro: completely insensitive
